Data set [1] has as its target DNA topoisomerase 2-alpha (Homo sapiens) (UniProt P11388). The experiment in a line: Inhibition of topoisomerase 2 in human DU145 cells assessed as stabilization of enzyme-DNA cleavage complex at 130 nM after 30 mins by immunoblot analysis relative to control. It is filed as cell-based. Particulars: DU-145. In outline: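 DU-145 cells dosed 30 min or 72 h; controls given 0.1% DMSO. 72 h samples equalized to the 30 min cell count before lysis in 1% sarkosyl. Lysates spun on a CsCl gradient at 31,000 RPM, room temperature, 12 h. Fractions holding Topo II–DNA complexes found by A260, slot-blotted onto nitrocellulose, and immunoblotted for Topo II.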
In general terms: In western blotting, separated proteins are transferred to a membrane and probed.

The target in data set [2] is Histone deacetylase (HDAC1 and HDAC2) (Homo sapiens, UniProt Q13547+Q92769). As to the kind of experiment: Inhibition of HDAC1/2 in human HeLa cell nuclear extract using Fluor de Lys as substrate after 15 mins by fluorometric analysis. In kind it is protein assay.
Data set [3] addresses T1, Histone deacetylase (Homo sapiens) (UniProt Q13547+O15379+Q9UBN7+Q92769+Q9UQL6+Q8WUI4+Q9BY41+Q96DB2+P56524+Q9UKV0+Q969S8). The experiment in a line: Inhibition of HDAC in human DU145 cells assessed as upregulation of p21 expression at IC50 concentration after 4 hrs by Western blot analysis relative to control. It is filed as cell-based. Particulars: DU-145. The method in brief: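 Lysed in RIPA with protease inhibitors, cleared 14,000 RPM at 4°C. Immunoblotted, probing acetylated versus total tubulin; p21 also checked. Near-infrared detection at 700/800 nm.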

Data set [4] concerns the target T1, Histone deacetylase (Homo sapiens). The experiment in a line: Inhibition of HDAC in human DU145 cells assessed as histone H4 acetylation after 24 hrs by Western blot analysis. Particulars: DU-145. It is filed as cell-based. In outline: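 DU-145 cells passaged 24 h before dosing, then exposed 24 h to compound in growth medium (final DMSO 0.1%); controls received 0.1% DMSO. Lysed in RIPA with protease inhibitors at 4°C, cleared at 14,000 × g. Protein quantified against BSA, boiled, transferred to nitrocellulose. Probed for acetyl-H3, acetyl-H4 and p21waf1 with actin loading control; read by near-infrared scanning at 700/800 nm.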

The next data set deals with MCF7. The experiment in a line: Antiproliferative activity against human MCF7 cells after 72 hrs by MTS assay. In kind it is functional, cell-based. Particulars: MCF7, 72 h. For orientation: Tetrazolium assays rely on reduction of a dye to a coloured formazan, in cell work by metabolically active cells.
Data set [5] concerns the target T2, Protein deacetylase HDAC6 (Homo sapiens) (UniProt Q9UBN7).
T2 sequence (whole entry): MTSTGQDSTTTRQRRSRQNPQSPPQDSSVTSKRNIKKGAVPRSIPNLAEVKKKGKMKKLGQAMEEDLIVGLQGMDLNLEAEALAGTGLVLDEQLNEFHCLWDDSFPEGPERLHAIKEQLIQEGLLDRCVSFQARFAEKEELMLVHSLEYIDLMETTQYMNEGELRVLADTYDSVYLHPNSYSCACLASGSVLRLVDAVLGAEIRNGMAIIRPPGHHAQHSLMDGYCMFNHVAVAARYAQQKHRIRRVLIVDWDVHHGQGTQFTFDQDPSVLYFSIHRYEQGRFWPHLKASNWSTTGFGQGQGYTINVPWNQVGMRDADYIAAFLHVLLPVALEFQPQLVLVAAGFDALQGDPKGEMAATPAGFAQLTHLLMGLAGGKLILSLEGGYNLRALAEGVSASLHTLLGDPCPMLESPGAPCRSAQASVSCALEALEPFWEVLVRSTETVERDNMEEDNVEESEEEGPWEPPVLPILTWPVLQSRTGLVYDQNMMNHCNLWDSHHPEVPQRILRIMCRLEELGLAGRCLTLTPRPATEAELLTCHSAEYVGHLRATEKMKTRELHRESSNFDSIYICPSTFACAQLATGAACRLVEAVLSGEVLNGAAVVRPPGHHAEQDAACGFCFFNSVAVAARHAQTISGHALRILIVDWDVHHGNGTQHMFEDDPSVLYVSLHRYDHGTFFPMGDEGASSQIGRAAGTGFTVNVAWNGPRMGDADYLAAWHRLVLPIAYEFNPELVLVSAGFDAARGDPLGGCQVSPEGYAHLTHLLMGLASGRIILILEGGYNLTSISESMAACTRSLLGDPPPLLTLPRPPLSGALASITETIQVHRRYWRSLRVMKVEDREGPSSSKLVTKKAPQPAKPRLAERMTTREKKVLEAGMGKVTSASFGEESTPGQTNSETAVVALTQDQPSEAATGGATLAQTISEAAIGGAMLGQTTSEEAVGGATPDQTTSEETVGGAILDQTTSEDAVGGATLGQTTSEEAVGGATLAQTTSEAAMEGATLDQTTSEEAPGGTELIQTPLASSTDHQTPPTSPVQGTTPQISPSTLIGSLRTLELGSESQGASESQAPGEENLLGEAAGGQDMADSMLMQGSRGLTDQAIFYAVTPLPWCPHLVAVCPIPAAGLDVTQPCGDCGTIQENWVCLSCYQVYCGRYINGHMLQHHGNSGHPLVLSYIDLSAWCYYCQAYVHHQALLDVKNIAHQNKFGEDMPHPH
The experiment in a line: Inhibition of HDAC6-mediated tubulin acetylation in human DU145 cells at 90 nM after 4 hrs by Western blot analysis. Particulars: DU-145. In kind it is cell-based. The method in brief: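 DU-145 cells passaged 24 h before dosing, then treated 4 h, with no more than 0.1% DMSO including controls. Lysis in RIPA buffer with protease inhibitors, protein quantified against a BSA standard, SDS-PAGE and transfer. Blots probed with rabbit anti-tubulin and mouse anti-acetyl tubulin, read by near-infrared imaging at 700/800 nm.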

The target of data set [6] is T1, Histone deacetylase (Homo sapiens). To be noted: DU-145, 0.5 to 1 uM.
Data set [7] can be described thus: Drug uptake in human A549 cell cytosol at 1 uM after 4 hrs by confocal microscopic analysis. It is filed as ADME, cell-based. In outline:
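Cells plated on glass coverslips 24 h ahead, then given fresh media with compound at 1 μM for 4 h. After a PBS wash, coverslips were mounted and intracellular distribution imaged by confocal microscopy, excitation 488 nm. Done in DU-145 cells, with A549 lung tumor cells also examined.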

Another data set relates to DU-145. As to the kind of experiment: Antiproliferative activity against human DU145 cells after 72 hrs by MTS assay. Particulars: DU-145, 72 h. In kind it is functional, cell-based. The method in brief:
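DU-145 cells passaged 24 h before dosing and exposed 72 h; compounds from 10 mM DMSO stocks; controls given media with 0.1% DMSO; 37°C, 5% CO2. Viability read by MTS assay, with Trypan Blue staining also used. IC50 from the average of two experiments, each run in triplicate.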

Active and inactive are the calls of the source. The calls are words filed in the database; no cut-off is given here.

In general, IC50 refers to the concentration that gives 50% inhibition.

Sequence of DNA topoisomerase 2-alpha (Homo sapiens) (P11388 whole entry): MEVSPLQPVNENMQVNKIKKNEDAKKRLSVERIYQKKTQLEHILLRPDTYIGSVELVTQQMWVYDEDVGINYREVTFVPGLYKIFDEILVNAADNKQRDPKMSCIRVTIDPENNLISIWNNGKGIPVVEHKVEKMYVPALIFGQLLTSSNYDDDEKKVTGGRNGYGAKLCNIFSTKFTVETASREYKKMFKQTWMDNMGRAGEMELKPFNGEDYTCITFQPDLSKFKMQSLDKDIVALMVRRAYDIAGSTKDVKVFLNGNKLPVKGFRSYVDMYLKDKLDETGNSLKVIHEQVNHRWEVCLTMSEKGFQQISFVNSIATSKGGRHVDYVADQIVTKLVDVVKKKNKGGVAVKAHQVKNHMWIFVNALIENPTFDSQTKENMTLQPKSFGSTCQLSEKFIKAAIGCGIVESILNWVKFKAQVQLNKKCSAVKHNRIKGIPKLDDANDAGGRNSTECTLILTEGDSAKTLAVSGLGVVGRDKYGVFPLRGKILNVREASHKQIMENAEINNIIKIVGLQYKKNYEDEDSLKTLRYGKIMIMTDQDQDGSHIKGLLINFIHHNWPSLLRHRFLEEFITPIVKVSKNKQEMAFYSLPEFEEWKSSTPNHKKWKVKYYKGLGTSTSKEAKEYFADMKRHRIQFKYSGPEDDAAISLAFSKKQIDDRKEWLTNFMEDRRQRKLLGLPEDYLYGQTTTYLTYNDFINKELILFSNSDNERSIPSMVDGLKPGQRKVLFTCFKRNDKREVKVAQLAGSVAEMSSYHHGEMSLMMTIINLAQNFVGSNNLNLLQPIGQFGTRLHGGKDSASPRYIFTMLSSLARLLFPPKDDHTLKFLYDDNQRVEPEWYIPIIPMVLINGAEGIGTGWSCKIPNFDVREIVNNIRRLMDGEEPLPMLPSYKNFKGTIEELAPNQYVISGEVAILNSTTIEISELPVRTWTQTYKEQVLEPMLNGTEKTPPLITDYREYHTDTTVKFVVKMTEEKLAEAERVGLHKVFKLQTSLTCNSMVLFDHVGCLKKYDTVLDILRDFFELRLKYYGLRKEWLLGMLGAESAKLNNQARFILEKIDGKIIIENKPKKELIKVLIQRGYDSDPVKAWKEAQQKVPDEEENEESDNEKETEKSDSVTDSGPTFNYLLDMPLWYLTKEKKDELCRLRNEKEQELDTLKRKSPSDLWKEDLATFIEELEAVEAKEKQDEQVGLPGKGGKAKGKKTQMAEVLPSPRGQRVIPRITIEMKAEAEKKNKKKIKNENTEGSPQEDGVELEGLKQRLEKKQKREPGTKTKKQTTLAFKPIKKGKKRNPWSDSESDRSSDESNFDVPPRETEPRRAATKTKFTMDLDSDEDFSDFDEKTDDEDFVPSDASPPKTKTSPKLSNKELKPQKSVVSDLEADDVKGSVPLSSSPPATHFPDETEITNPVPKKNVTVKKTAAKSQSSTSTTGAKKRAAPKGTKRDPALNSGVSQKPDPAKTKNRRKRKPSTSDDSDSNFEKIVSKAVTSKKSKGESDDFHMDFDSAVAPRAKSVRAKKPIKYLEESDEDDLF

With `COc1cccc2c1C(=O)c1c(O)c3c(c(O)c1C2=O)C[C@@](O)(C(C)=O)C[C@@H]3O[C@H]1C[C@H](NCc2ccc(NC(=O)CCCCCCC(=O)NO)cc2)[C@H](O)[C@H](C)O1`, the inhibition entry in [1] was “inactive”. The figures for the IC50 (in data set [2]; in the data set on MCF7; in the data set on DU-145) were 64.7 nM, 990 nM and 130 nM, respectively. In data set [3], the result was inactive. Further, the inhibition result in [4] is “Dose-dependent effect”. Also, the inhibition result in [5] and in data set [6] was “Active” each time. Moreover, in data set [7], the Drug uptake entry is “Active”.

The values above are taken from ChEMBL document CHEMBL2021781, “Dual targeting of histone deacetylase and topoisomerase II with novel bifunctional inhibitors” (J Med Chem, 2012).
